From ChEMBL document CHEMBL4152384, “Pyrtriazoles, a Novel Class of Store-Operated Calcium Entry Modulators: Discovery, Biological Profiling, and in Vivo Proof-of-Concept Efficacy in Acute Pancreatitis” (J Med Chem, 2018) come the findings set out here.

Broadly, the IC50 is the concentration that inhibits the measured activity by half. The term CL/F denotes the apparent clearance, not corrected for the fraction that reaches the circulation. As usually defined, the half-life is the time in which the quantity being followed falls by half. In general, Cmax refers to the maximum level reached in the sampled fluid or tissue.

Series [1] is described as follows: Drug level in CD1 mouse liver microsomes treated with 3-(1-(4-(4-((Pentan-2-yloxy)carbonyl)-5-(trifluoromethyl)-1H-pyrazol-1-yl)-phenyl)-1H-1,2,3-triazol-4-yl)benzoic acid at 50 uM after 60 mind by mass spectroscopic analysis. The class given is ADME, microsome. (In general: Liver microsomes are a subcellular fraction often used to study metabolism.)
For series [2], the target named is Short transient receptor potential channel 1 & 3/Stromal interaction molecule 1/Calcium release-activated calcium channel protein 1 (Homo sapiens) (UniProt Q96D31+Q13507+Q13586+P48995). Briefly: Modulation of TRPC1/TRPC3/STIM1/Orai1 in HEK cells assessed as induction of store-operated calcium entry by measuring residual activity at 10 uM preincubated for 30 mins followed by tBhQ-mediated Ca2+ depletion and Ca2+ re-addition to extracellular solution measured for 600 secs by Fluo-4 AM-based fluorometric assay relative to control. The class given is cell-based.

Series [3] has as its target Short transient receptor potential channel 1 & 3/Stromal interaction molecule 1/Calcium release-activated calcium channel protein 1 (Homo sapiens, UniProt P48995+Q13507+Q13586+Q96D31). Description: Modulation of TRPC1/TRPC3/STIM1/Orai1 in HEK cells assessed as induction of store-operated calcium entry by measuring residual activity preincubated for 30 mins followed by tBhQ-mediated Ca2+ depletion and Ca2+ re-addition to extracellular solution measured for 600 secs by Fluo-4 AM-based fluorometric assay relative to control. The class given is cell-based.

A short description of series [4]: Cytotoxicity against HEK cells assessed as cell viability at 10 uM by MTT assay relative to control. The class given is cell-based. The conditions noted are these: human, read-out: Activity. The method, boiled down:
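Hek cells treated 24 h with compound at 10 μM; viability determined by MTT assay.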

Series [5] concerns the target Transient receptor potential cation channel subfamily V member 1 (Homo sapiens) (UniProt Q8NER1). Description: Antagonist activity at TRPV1 (unknown origin) expressed in HEK cells assessed as inhibition of capsaicin-induced calcium increase at 10 uM by fura-2-based assay. The class given is cell-based. The method, boiled down:
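TRPV1-overexpressing Hek cells; calcium rise evoked by capsaicin (100 nM), test compounds at 10 μM; peak amplitude read out; mean ± SEM of 600 cells from 30 plates on four separate experimental days.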

The target of series [6] is Transient receptor potential cation channel subfamily M member 8 (Homo sapiens) (UniProt Q7Z2W7). Briefly: Antagonist activity at TRPM8 (unknown origin) expressed in HEK cells assessed as inhibition of menthol -mediated calcium increase at 10 uM by fura-2-based assay. It counts as cell-based. The essentials:
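TRPM8-overexpressing Hek cells; calcium rise evoked by menthol (100 μM), test compounds at 10 μM; peak amplitude read out; mean ± SEM of 600 cells from 30 plates on four separate experimental days.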

The nature of series [7]: Metabolic stability in CD1 mouse plasma assessed as residual compound level at 50 uM after 30 mins by LC-UV analysis. The class given is ADME, cell-free. Particulars: read-out: Stability. The method, boiled down: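 Compounds incubated in mouse plasma for 30 min; percentage of residual substrate determined.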
A short description of series [8]: Drug metabolism in CD1 mouse liver microsomes assessed as ester group hydrolysis at 50 uM after 60 mins in presence of NADPH/UDPGA. The class given is ADME, microsome. Particulars: 1 h.
A short description of series [9]: Drug metabolism in CD1 mouse liver microsomes assessed as ester group hydrolysis at 50 uM after 60 mins in absence of NADPH/UDPGA. The class given is ADME, microsome. Particulars: 1 h.
A short description of series [10]: Metabolic stability in CD1 mouse liver S9 fraction assessed as residual compound level at 50 uM after 1 hr. Particulars: read-out: Stability. The class given is ADME, subcellular. The method, boiled down:
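Hydrolytic stability measured in mouse liver S9 fraction; residual substrate quantified after 1 h incubation.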

For series [11], the system named is Mus musculus. Description: Acute toxicity in CD1 mouse assessed as mortality at 40 mg/kg, ip administered as single dose for 14 days. It counts as organism-based. The conditions noted are these: in vivo, 336 h.
The test system of series [12] is Mus musculus. Description: Acute toxicity in CD1 mouse assessed as effect on body weight at 40 mg/kg, ip administered as single dose for 14 days. The class given is organism-based. The conditions noted are these: in vivo, 336 h.
Series [13] deals with Mus musculus. Description: Acute toxicity in CD1 mouse assessed as signs of distress at 40 mg/kg, ip administered as single dose for 14 days. The class given is organism-based. The conditions noted are these: in vivo, 336 h.
In series [14] the test system is Mus musculus. Briefly: Acute toxicity in CD1 mouse assessed as histological alterations in brain at 40 mg/kg, ip administered as single dose for 14 days. The conditions noted are these: in vivo, 336 h. The class given is organism-based.
In series [15] the test system is Mus musculus. Briefly: Acute toxicity in CD1 mouse assessed as histological alterations in heart at 40 mg/kg, ip administered as single dose for 14 days. Particulars: in vivo, 336 h. The class given is organism-based.
Series [16] concerns Mus musculus. Description: Acute toxicity in CD1 mouse assessed as histological alterations in liver at 40 mg/kg, ip administered as single dose for 14 days. The class given is organism-based. The conditions noted are these: in vivo, 336 h.
Series [17] deals with Mus musculus. Description: Acute toxicity in CD1 mouse assessed as histological alterations in lung at 40 mg/kg, ip administered as single dose for 14 days. The class given is organism-based. The conditions noted are these: in vivo, 336 h.
Series [18] deals with Mus musculus. Briefly: Acute toxicity in CD1 mouse assessed as histological alterations in kidney at 40 mg/kg, ip administered as single dose for 14 days. Particulars: in vivo, 336 h. It counts as organism-based.
The subject of series [19] is Mus musculus. Briefly: Acute toxicity in CD1 mouse assessed as histological alterations in stomach at 40 mg/kg, ip administered as single dose for 14 days. The class given is organism-based. Particulars: in vivo, 336 h.
Series [20] in a line: Clearance in ip dosed CD1 mouse by LC-ESI-MS analysis. It counts as ADME, organism-based. The conditions noted are these: in vivo.
The nature of series [21]: Half life in ip dosed CD1 mouse by LC-ESI-MS analysis. Particulars: in vivo. It counts as ADME, organism-based.
Series [22] has as its system Mus musculus. Description: Volume of distribution in ip dosed CD1 mouse by LC-ESI-MS analysis. It counts as ADME, organism-based. Particulars: in vivo.
Series [23] is described as follows: Cmax in ip dosed CD1 mouse after 1 hr by LC-ESI-MS analysis. The class given is ADME, organism-based. More on the design: route intraperitoneal. Particulars: in vivo.
Series [24] is described as follows: Plasma concentration in ip dosed CD1 mouse by LC-ESI-MS analysis. It counts as ADME, organism-based. Particulars: in vivo.
Series [25] has as its system Mus musculus. Briefly: Protection against cerulein-induced pancreatitis in CD1 mouse assessed as reduction in pancreatic edema at 40 mg/kg, ip administered at 30 and 150 mins post first cerulein addition by hematoxylin and eosin staining based microscopy. It counts as functional, organism-based.
The subject of series [26] is Mus musculus. Briefly: Protection against cerulein-induced pancreatitis in CD1 mouse assessed as reduction in pancreatic inflammation at 40 mg/kg, ip administered at 30 and 150 mins post first cerulein addition by hematoxylin and eosin staining based microscopy. It counts as functional, organism-based.
Series [27] concerns Mus musculus. Briefly: Protection against cerulein-induced pancreatitis in CD1 mouse assessed as reduction in neutrophil infiltration at 40 mg/kg, ip administered at 30 and 150 mins post first cerulein addition by myeloperoxidase staining based spectrophotometry. It counts as functional, organism-based.
Series [28] in a line: Drug metabolism in CD1 mouse liver microsomes assessed as 1-(4-(4-(3-Carboxyphenyl)-1H-1,2,3-triazol-1-yl)phenyl)-5-(trifluoromethyl)-1H-pyrazole-4-carboxylic Acid metabolite formation at 50 uM after 60 mins by mass spectroscopic analysis. It counts as ADME, microsome.
Series [29] relates to Mus musculus. Description: Acute toxicity in CD1 mouse assessed as histological alterations in ileum at 40 mg/kg, ip administered as single dose for 14 days. The class given is organism-based. Particulars: in vivo, 336 h.
Series [30] in a line: Drug metabolism in CD1 mouse liver microsomes assessed as 3-(1-(4-(4-((Pentan-2-yloxy)carbonyl)-5-(trifluoromethyl)-1H-pyrazol-1-yl)-phenyl)-1H-1,2,3-triazol-4-yl)benzoic Acid metabolite formation at 50 uM after 60 mins by mass spectroscopic analysis. The class given is ADME, microsome.
The subject of series [31] is voltage-gated calcium channel (Mus musculus). Briefly: Antagonist activity at voltage-gated calcium channels in C57/BL6 mouse cerebellar granule cells assessed as inhibition of KCl-induced voltage dependent calcium entry at 10 uM by fura-2-based assay.
Series [32] shares this test system. The description is as above. The source holds these as a separate data set.

Active and inactive are the calls of the source. The rule behind the calls is not given here.

Transient receptor potential cation channel subfamily M member 8 (Homo sapiens), sequence (Q7Z2W7 whole entry, looked up): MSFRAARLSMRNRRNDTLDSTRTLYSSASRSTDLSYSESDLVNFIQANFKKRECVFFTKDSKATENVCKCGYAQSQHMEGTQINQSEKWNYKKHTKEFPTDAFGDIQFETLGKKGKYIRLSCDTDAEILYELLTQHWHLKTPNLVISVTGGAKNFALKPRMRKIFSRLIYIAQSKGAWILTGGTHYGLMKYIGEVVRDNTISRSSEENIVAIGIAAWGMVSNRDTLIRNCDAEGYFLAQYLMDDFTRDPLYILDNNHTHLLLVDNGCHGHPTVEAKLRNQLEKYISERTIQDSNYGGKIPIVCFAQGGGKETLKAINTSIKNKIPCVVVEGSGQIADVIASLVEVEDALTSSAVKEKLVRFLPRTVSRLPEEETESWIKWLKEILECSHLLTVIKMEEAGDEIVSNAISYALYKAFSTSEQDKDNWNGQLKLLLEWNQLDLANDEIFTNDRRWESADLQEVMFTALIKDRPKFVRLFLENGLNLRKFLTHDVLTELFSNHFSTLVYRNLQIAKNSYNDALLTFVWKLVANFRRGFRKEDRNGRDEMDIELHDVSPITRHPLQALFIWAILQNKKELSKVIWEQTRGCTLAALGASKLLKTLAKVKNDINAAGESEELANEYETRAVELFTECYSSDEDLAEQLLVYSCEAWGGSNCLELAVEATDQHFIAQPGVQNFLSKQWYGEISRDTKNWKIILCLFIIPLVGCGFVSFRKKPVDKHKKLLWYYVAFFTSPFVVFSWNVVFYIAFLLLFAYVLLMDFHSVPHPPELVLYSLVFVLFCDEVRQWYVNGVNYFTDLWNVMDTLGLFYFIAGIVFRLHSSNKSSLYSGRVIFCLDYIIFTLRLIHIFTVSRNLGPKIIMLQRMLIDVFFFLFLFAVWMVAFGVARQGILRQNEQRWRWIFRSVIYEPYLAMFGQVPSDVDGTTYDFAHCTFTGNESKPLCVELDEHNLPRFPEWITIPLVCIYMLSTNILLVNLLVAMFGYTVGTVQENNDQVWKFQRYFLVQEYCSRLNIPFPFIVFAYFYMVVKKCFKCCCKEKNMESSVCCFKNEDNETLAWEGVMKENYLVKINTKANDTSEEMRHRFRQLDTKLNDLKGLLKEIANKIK
Short transient receptor potential channel 1 & 3/Stromal interaction molecule 1/Calcium release-activated calcium channel protein 1, sequence (Q96D31 whole entry): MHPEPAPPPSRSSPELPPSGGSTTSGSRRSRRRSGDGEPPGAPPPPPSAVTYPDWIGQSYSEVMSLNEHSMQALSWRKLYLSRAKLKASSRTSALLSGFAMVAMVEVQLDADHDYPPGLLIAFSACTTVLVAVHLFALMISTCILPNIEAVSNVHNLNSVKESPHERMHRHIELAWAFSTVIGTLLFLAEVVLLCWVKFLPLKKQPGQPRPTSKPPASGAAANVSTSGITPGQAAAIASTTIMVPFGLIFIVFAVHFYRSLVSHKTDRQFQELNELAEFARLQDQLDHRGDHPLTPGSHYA
Short transient receptor potential channel 1 & 3/Stromal interaction molecule 1/Calcium release-activated calcium channel protein 1, sequence (Q13507 whole entry): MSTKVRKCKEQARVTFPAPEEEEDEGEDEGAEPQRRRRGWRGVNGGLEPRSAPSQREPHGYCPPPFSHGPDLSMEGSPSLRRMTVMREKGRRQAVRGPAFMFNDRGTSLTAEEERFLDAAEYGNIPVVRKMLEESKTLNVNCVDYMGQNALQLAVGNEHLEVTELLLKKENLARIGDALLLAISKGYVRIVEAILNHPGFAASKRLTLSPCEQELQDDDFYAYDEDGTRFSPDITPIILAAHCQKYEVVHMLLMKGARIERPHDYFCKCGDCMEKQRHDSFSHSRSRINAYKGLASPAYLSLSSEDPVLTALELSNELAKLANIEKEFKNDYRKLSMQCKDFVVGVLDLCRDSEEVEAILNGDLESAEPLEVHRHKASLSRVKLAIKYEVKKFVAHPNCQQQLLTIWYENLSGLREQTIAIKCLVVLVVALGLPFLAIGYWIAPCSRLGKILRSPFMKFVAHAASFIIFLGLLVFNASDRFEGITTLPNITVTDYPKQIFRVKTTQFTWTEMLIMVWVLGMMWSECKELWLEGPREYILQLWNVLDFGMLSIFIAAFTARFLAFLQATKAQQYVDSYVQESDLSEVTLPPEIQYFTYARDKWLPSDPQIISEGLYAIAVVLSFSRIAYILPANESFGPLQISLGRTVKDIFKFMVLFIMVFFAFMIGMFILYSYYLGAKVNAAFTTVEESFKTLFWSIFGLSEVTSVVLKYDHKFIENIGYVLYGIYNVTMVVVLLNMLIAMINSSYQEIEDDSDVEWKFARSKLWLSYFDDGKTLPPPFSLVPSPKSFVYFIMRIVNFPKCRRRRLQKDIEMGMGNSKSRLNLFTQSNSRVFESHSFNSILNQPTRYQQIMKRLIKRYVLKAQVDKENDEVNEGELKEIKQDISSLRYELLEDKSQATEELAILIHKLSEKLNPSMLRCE
Short transient receptor potential channel 1 & 3/Stromal interaction molecule 1/Calcium release-activated calcium channel protein 1, sequence (Q13586 whole entry): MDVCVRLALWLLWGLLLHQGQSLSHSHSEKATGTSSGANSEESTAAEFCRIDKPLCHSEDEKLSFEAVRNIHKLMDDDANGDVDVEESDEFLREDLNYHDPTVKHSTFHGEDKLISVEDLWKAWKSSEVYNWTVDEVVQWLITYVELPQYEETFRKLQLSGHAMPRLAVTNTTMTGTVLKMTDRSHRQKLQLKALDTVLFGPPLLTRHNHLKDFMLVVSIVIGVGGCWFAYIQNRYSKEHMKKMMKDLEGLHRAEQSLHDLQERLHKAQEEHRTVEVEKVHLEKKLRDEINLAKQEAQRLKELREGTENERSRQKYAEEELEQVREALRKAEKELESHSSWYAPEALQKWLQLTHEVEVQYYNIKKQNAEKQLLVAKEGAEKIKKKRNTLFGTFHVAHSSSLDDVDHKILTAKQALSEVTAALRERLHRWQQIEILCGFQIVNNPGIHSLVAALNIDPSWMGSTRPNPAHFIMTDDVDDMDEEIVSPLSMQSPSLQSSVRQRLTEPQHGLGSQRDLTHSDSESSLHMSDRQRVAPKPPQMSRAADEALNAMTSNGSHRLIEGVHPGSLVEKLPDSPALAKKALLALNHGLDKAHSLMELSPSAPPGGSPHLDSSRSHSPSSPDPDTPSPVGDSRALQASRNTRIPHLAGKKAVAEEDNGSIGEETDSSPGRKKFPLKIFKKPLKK
Short transient receptor potential channel 1 & 3/Stromal interaction molecule 1/Calcium release-activated calcium channel protein 1, sequence (P48995 whole entry): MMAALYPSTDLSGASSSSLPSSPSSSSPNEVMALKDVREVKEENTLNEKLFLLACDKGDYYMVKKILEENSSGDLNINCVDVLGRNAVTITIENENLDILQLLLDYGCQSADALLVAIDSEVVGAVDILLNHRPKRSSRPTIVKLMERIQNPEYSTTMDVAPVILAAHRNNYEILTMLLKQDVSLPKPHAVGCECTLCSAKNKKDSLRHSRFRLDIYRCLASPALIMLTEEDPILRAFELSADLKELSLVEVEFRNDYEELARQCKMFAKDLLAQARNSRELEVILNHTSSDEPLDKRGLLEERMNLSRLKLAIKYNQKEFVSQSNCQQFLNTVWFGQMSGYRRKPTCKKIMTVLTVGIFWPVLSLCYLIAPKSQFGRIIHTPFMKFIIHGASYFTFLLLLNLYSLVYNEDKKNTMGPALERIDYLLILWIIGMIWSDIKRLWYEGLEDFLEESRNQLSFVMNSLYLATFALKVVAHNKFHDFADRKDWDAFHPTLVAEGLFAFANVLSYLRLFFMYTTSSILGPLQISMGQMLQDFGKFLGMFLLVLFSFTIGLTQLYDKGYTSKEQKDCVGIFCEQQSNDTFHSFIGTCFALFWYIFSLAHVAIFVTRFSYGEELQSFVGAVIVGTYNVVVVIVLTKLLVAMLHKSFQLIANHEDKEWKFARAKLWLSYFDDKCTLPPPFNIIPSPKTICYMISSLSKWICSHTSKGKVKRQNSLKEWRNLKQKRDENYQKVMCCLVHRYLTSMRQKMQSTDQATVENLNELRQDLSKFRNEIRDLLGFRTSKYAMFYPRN
Transient receptor potential cation channel subfamily V member 1 (Homo sapiens), sequence (Q8NER1 whole entry): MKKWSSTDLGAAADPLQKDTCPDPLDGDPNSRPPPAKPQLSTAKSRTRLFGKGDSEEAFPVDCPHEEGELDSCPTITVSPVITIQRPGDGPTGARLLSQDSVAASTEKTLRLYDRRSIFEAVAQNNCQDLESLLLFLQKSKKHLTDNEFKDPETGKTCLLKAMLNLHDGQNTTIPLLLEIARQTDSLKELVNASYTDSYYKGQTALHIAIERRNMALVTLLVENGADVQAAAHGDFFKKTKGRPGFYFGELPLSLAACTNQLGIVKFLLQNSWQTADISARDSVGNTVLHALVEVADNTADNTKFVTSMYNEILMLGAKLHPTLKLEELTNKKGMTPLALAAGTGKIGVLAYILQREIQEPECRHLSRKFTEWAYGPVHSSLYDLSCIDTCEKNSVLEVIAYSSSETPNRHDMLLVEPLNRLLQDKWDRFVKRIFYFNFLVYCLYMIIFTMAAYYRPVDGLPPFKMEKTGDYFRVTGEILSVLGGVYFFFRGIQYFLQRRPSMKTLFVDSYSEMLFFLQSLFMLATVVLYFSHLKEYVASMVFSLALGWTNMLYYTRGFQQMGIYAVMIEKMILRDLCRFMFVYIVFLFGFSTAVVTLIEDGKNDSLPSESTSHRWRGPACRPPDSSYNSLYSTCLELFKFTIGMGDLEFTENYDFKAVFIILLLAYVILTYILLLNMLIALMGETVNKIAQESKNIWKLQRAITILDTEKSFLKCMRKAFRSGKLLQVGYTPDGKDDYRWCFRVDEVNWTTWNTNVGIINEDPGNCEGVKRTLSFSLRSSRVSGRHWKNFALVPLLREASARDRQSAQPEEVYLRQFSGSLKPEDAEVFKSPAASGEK

As to `CCCC(C)OC(=O)c1cnn(-c2ccc(-n3cc(-c4cccc(C(=O)O[C@@H]5O[C@H](C(=O)O)[C@@H](O)[C@H](O)[C@H]5O)c4)nn3)cc2)c1C(F)(F)F` (some centres not stated), the Drug uptake entry in [1] is listed as “Active”.
Regarding `CCCC(C)OC(=O)c1cnn(-c2ccc(-n3cc(-c4cccc(C(=O)O)c4)nn3)cc2)c1C(F)(F)F` (configuration not stated), the Activity is 17.5% in series [2]; “Non-Toxic” in series [11]; “Non-Toxic” in [12]; “Non-Toxic” in series [13]; “Non-Toxic” in [14]; “Non-Toxic” in series [15]. The Activity entry in series [16], in series [17], in [18], in series [19] and in series [29] was “Non-Toxic” in each case. In [3], the IC50 worked out at 4.4 µM. In addition, the viability at 10 µM in series [4] turned out to be 93.6%. The inhibition result in series [5], in series [6], in series [31] and in series [32] was “inactive” throughout. The remaining at 0.5 h, 50 µM in [7] was 97.8%. The Drug metabolism entry in series [8] is listed as “Metabolite_Detected”; in series [9], “Metabolite_Detected”; in series [28], “Metabolite_Notdetected”; in series [30], “Metabolite_Detected”. For the same molecule, the remaining at 1 h, 50 µM in series [10] came out at 73.7%. This molecule had a CL/F in series [20] of 283 mL/min/kg. The same molecule showed a half-life in [21] of 1.3 h. Besides, in series [22], the Vd came to 32 L/kg. This molecule registered a peak concentration (Cmax) in [23] of 640 ng/mL. Also, in [24], the concentration was found to be 1200 nM. In addition, the outcome in [25], in series [26] and in series [27] was Active.
